In PubChem BioAssay:
Activity calls are given as the source filed them.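 How the source made its calls, unless noted: active means viability at or below 10% of carrier control in both of two separate runs; inconclusive means viability at or below 10% in only one of the two runs; inactive means the rest.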

Tests used:
[1] = reduced viability of SK-BR-3 breast cancer cells – cell-based, 24 h, human, pilot screen (AID 572); conditions: SK-BR-3 viability, CellTiter-Glo luminescence, at 10 µM, stronger effect = lower value;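 further: compound exposure lasted between 18 and 24 h rather than exactly 24 h; 100% = carrier-treated control wells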
[2] = HUVEC growth inhibition – cell-based, human, primary screen (AID 575;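 active means viability at or below 30% in both replicate assays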;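 further: 100% = median of untreated cell wells with 0.1% DMSO on each plate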); conditions: HUVEC proliferation, CellTiter-Glo luminescence, 72 h; at 10 µM; stronger effect = lower value
Summary of the method: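 material = primary HUVEC, no more than 12 passages | input = 1250 cells per well | controls = vehicle and MePR control wells | measured by = CTG luminescence | times = 72 h compound incubation | format = collagen-coated 384-well format | read-out = % viability vs DMSO wells | doses = single 10 µM dose, 0.1% DMSO, from 5x medium stock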

[3] = H69AR cell proliferation blockers – human, duplicate replicates, primary screen (AID 580;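 active means viability at or under a set limit in both replicates, limit being median viability minus 3 SD, cut at about 48% in these data, passing the limit was not always enough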;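 further: 100% = mean luminescence of untreated wells and 0% = no signal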); conditions: H69AR lung tumor cells viability, ATP luminescence, 72 h; at 10 µM; stronger effect = lower value
[4] = MRP1 drug-resistance reversers in H69AR cells – cell-based, doxorubicin co-treatment, pilot screen (AID 601;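 active means viability loss from added drug above about 55%, and viability with drug at most 40%, in both replicates, limit read from the data, passing the limit was not always enough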); conditions: CellTiter-Glo, 72 h, at 10 µM; for differential viability (reversal): stronger effect = higher value
[5] = yeast transport mutant growth inhibition pilot in 384-well plates, post-Golgi transport modulator project (AID 636; in the data active means inhibition above about 31%); conditions: absorbance 615 nm, about 18 h, stronger effect = higher value
[6] = growth suppression of yeast trafficking mutant, preliminary HTS, modulators of trafficking downstream of Golgi apparatus project, 1536-format plate, OD 615 nm (AID 637; in the data active means inhibition above about 30%); conditions: yeast transport mutant growth, absorbance 615 nm, 18 h; stronger effect = higher value
[7] = H69AR cells + 2 uM doxorubicin, measured here: viability with 2 uM doxorubicin, stronger effect = lower value
[8] = H69AR cells, compound alone cytotoxicity

Row | SMILES | viability [1] | viability [2] | viability [3] | differential viability (reversal) ([4]; H69AR cells + 2 uM doxorubicin) | viability [4, 7] [%] | viability [4, 8] [%] | inhibition [5] | inhibition [6]
1 | C[C@]12CC[C@@H]3c4ccc(O)cc4C(=O)C[C@H]3[C@@H]1CC[C@@H]2O | 103% (inactive) | 89.2% (inactive) | 80.6% (inactive) | 2.45% (inactive) | 78.2 | 80.6 | -0.39% (inactive) | 2.67% (inactive)
2 | Cc1ccc(-n2nc3cc(Cl)c(NC(=O)c4ccco4)cc3n2)cc1 | 116% (inactive) | 92.6% (inactive) | 42.7% (active) | -5.97% (inactive) | 48.7 | 42.7 | -7.53% (inactive) | 2.7% (inactive)
3 | Cc1cc(C)c2nc(C(F)(F)F)nc(NCCCN3CCCC3=O)c2c1 | 113% (inactive) | 51.4% (inactive) | 83.7% (inactive) | -9.04% (inactive) | 92.7 | 83.7 | -4.38% (inactive) | 0.65% (inactive)
4 | COc1ccc(-c2nnc(SCc3nnc(-c4ccc(Cl)cc4)o3)n2-c2ccccc2)cc1 | 73% (inactive) | 55.6% (inactive) | 84.3% (inactive) | 4.27% (inactive) | 80 | 84.3 | -2.27% (inactive) | 15.4% (inactive)
5 | O=C1CCc2cc(OCCCCc3nnnn3C3CCCCC3)ccc2N1 | 98% (inactive) | 78.6% (inactive) | 101% (inactive) | 13% (inactive) | 88.2 | 101 | 1.82% (inactive) | -4% (inactive)
6 | CC(=N\O)/C(CN(C)C)=N/O | 97% (inactive) | 88.7% (inactive) | 91.5% (inactive) | -6.4% (inactive) | 97.9 | 91.5 | -1.78% (inactive) | 25.6% (inactive)
7 | Cc1cc(C(C)(C)C)c(O)c(C)c1CC1=NCCN1 | 95% (inactive) | 93.4% (inactive) | 92.5% (inactive) | 2.26% (inactive) | 90.3 | 92.5 | -9.04% (inactive) | -3.23% (inactive)
8 | Cn1c(Cc2ccccc2)nnc1SCC(=O)N1CCOCC1 | 91% (inactive) | 95.6% (inactive) | 101% (inactive) | 6.17% (inactive) | 94.8 | 101 | -1.08% (inactive) | 28.7% (inactive)
9 | O=C1c2oc3ccccc3c(=O)c2C(c2cccnc2)N1Cc1ccco1 (configuration not stated) | 98% (inactive) | 106% (inactive) | 87.8% (inactive) | -0.59% (inactive) | 88.4 | 87.8 | -0.96% (inactive) | -2.36% (inactive)
10 | Cc1cccc(NC(=O)CCCCCN2C(=O)c3ccccc3C2=O)n1 | 92% (inactive) | 105% (inactive) | 105% (inactive) | 2.47% (inactive) | 102 | 105 | -7.12% (inactive) | 5.45% (inactive)
11 | COc1ccc(NC(=O)N(C2CCCCC2)C2CCN(C(C)C)CC2)c(OC)c1 | 87% (inactive) | 100% (inactive) | 103% (inactive) | 19.4% (inactive) | 83.2 | 103 | -2.73% (inactive) | -7.87% (inactive)
12 | Cc1cc(C(F)(F)F)c2c(C)nn(CCc3nn[nH]n3)c2n1 | 105% (inactive) | 91.4% (inactive) | 96.1% (inactive) | -1.98% (inactive) | 98.1 | 96.1 | 0.14% (inactive) | 12.2% (inactive)
13 | CCC1CCCCN1C(=O)CSc1nnc(-c2ccco2)o1 (configuration not stated) | 126% (inactive) | 94.4% (inactive) | 85.7% (inactive) | 3.32% (inactive) | 82.3 | 85.7 | -1.78% (inactive) | -6.45% (inactive)
14 | CC(=O)Nc1ccc(Cc2ccncc2)cc1 | 105% (inactive) | 90.2% (inactive) | 96.1% (inactive) | 8.84% (inactive) | 87.3 | 96.1 | -4.8% (inactive) | -4.36% (inactive)
15 | COc1ccc(NC(=O)N2CCN(c3nc(-c4cccc(OC)c4)cs3)CC2)cc1 | 94% (inactive) | 49.3% (inactive) | 82.8% (inactive) | -4.01% (inactive) | 86.8 | 82.8 | -9.59% (inactive) | -4.52% (inactive)
16 | COc1cc(SC)ccc1C(=O)Nc1ccccc1C#N | 75% (inactive) | 79.6% (inactive) | 70.5% (inactive) | -25.8% (inactive) | 96.3 | 70.5 | -7.4% (inactive) | 0.91% (inactive)
17 | O=C(NC1CC1)C1CCC(=O)N1C1CCCC1 (configuration not stated) | 93% (inactive) | 102% (inactive) | 105% (inactive) | 16.3% (inactive) | 88.4 | 105 | -1.17% (inactive) | 0.33% (inactive)
18 | O=C(O)c1ccc(NC(=O)c2cccs2)cc1 | 87% (inactive) | 94.7% (inactive) | 92.5% (inactive) | 12.8% (inactive) | 79.7 | 92.5 | -5.73% (inactive) | -4.55% (inactive)
19 | COc1ccc(CNCC(=O)Nc2cc(C)nn2-c2nc(C)cc(C)n2)cc1OC | 98% (inactive) | 51.1% (inactive) | 11.9% (active) | -58.3% (inactive) | 70.1 | 11.9 | -2.99% (inactive) | 1.15% (inactive)
20 | CCn1nnnc1SCC(=O)N1c2ccccc2CCc2ccccc21 | 86% (inactive) | 99.1% (inactive) | 86.7% (inactive) | -5.9% (inactive) | 92.6 | 86.7 | -9.07% (inactive) | -0.18% (inactive)
21 | CCc1ccccc1OCCCCN1CCCC1 | 124% (inactive) | 82% (inactive) | 89.1% (inactive) | 10.8% (inactive) | 78.2 | 89.1 | -5.06% (inactive) | -1.97% (inactive)
22 | COc1cc(C(=O)Nc2cc(-c3ccccc3)[nH]n2)cc(OC)c1OC | 107% (inactive) | 68.3% (inactive) | 26% (active) | -45.8% (inactive) | 71.7 | 26 | -4.27% (inactive) | -1.27% (inactive)
23 | O=C(Nc1ccc2c(c1)nc1n2CCN(Cc2ccccc2)C1)c1cccs1 | 76.5% (inactive) | 88.7% (inactive) | 80.2% (inactive) | -12.4% (inactive) | 92.6 | 80.2 | -5.89% (inactive) | 6.19% (inactive)
24 | O=C(CN1CCCN(S(=O)(=O)c2ccc(Br)cc2)CC1)Nc1ccc2c(c1)OCO2 | 91% (inactive) | 75% (inactive) | 6.58% (active) | -10.3% (inactive) | 16.9 | 6.58 | -0.52% (inactive) | 3.77% (inactive)
